Measured values taken from ChEMBL document CHEMBL1138298, “Synthesis and evaluation of 7H-8,9-dihydropyrano[2,3-c]imidazo[1,2-a]pyridines as potassium-competitive acid blockers” (J Med Chem, 2007).
The source made the active and inactive calls. No cut-off for these calls is given here.

Legend:
[1] = (§1) Inhibition of H+/K+ ATPase in hog gastric mucosa; type: tissue-based, Sus scrofa
In short: (§2)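 Hog gastric mucosa H+/K+-ATPase (0.5-1 µg/100 µL, with nigericin 1:1) in 4 mM Pipes/8 mM Tris pH 7.4, 0.25 M sucrose, 1 mM MgCl2, stimulated by 1 mM KCl. Compound 1e-4 to 1e-9 M final from DMSO stocks. Started with 1 mM Na-ATP, 30 min room temperature. Phosphate read by malachite green at 680 nm after 15 min.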

Gastric gland = assay: Inhibition of acid secretion in rabbit intact gastric glands assessed as […] accumulation; type: functional, tissue-based; details: Oryctolagus cuniculus
In short: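 Isolated gastric glands in Krebs-Henseleit with 2 mg/mL rabbit serum albumin and 2 mg/mL glucose. Incubated 30 min at 37 °C, shaking, with 0.125 µM 14C-aminopyrine at pH 7.4, stimulated by 1 mM dibutyryl cAMP, inhibitor 3 nM-100 µM. Stopped by centrifugation. Accumulation taken from pellet/supernatant radioactivity ratio. IC50 from fitted inhibition equation.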

Rattus norvegicus [2] = assay: Inhibition of pentagastrin-stimulated acid secretion in perfused Ghosh Schild rat stomach at 3 umol/kg, intraduodenal; type: functional; design: scale not given: the % may be the effect or the level left
In short: (§3)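 Anaesthetised rat with perfused stomach: 37 °C saline at 0.5 mL/min. Effluent titrated to pH 7 with 0.01 N NaOH in 15-min fractions. Secretion driven by continuous iv pentagastrin, 1 µg/kg (1.65 mL/h). Compound given intraduodenally in 2.5 mL/kg volume 60 min after infusion start. Body temperature held at 37.8-38 °C.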

[3] = Dissociation constant, pKa of the compound; type: physicochemical
In short: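 Potentiometric cosolvent titration in 0.15 mol/L KCl, pH 2.0-11.0, 25 °C, methanol as cosolvent in varying portions; titrants 0.5 mol/L KOH and HCl.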

[4] = Distribution coefficient, log D of the compound; type: physicochemical; details: octanol/water
In short: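 Distribution between 1-octanol and aqueous KCl measured by potentiometric titration over pH 2.0-11.0 at 25 °C.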

Sus scrofa = species on record: Sus scrofa; assay: as §1; type: tissue-based; in short: as §2
Rattus norvegicus [5] = assay: Inhibition of pentagastrin-stimulated acid secretion in perfused Ghosh Schild rat stomach at 1 umol/kg, intraduodenal; type: functional; design: scale not given: the % may be the effect or the level left; in short: as §3
Rattus norvegicus [6] = assay: Inhibition of pentagastrin-stimulated acid secretion in perfused Ghosh Schild rat stomach at 0.3 umol/kg, intraduodenal; type: functional; design: scale not given: the % may be the effect or the level left; in short: as §3

SMILES | pIC50 [1] | pKa [3] | logD [4] | Activity (Sus scrofa) | IC50 (Gastric gland) [µM] | Activity (Gastric gland) | Activity (Rattus norvegicus [2]) [%] | Activity (Rattus norvegicus [5]) [%] | Activity (Rattus norvegicus [6]) [%]
COCCNC(=O)c1c(C)nc2c3c(c(C(=O)N(C)C)cn12)CCC(c1ccccc1)O3 (racemic) |  | 4.38 | 1.95 | inactive |  |  |  | 54 | 
Cc1nc2c3c(c(C(=O)N(C)C)cn2c1C(=O)N(C)C)CCC(c1ccccc1)O3 (racemic) |  | 4.51 | 1.69 | inactive |  |  |  | 26 | 
Cc1nc2c3c(c(C(=O)N4CCCC4)cn2c1C)CC[C@H](c1ccccc1)O3 | 4.5 |  |  |  | 2.51 |  | 27 |  | 
CCc1c(C)nc2c3c(c(C(=O)N(C)C)cn12)CC[C@H](c1ccccc1)O3 | 4.4 |  |  |  | 10 |  | 20 |  | 
Cc1nc2c3c(c(C(=O)N4CC(O)C4)cn2c1C)CCC(c1ccccc1)O3 (racemic) | 5.9 | 6.63 | 2.19 |  | 63.1 |  | 54 |  | 

Continued, in another order:

pIC50 [1] | pKa [3] | logD [4] | Activity (Sus scrofa) | IC50 (Gastric gland) [µM] | SMILES | Activity (Gastric gland) | Activity (Rattus norvegicus [2]) [%] | Activity (Rattus norvegicus [5]) [%] | Activity (Rattus norvegicus [6]) [%]
4.2 | 2.5 | 1.9 |  |  | Cc1nc2c3c(c(C(=O)NS(C)(=O)=O)cn2c1C)CCC(c1ccccc1)O3 (racemic) | inactive | 38 |  | 
5.1 |  |  |  | 2 | Cc1nc2c3c(c(C(=O)NC4CC4)cn2c1C)CC[C@H](c1ccccc1)O3 |  | 40 |  | 
6.3 |  |  |  | 2 | CNC(=O)c1cn2c(C)c(C)nc2c2c1CC[C@@H](c1ccccc1)O2 |  |  |  | 62
4.4 |  |  |  | 5.01 | CNC(=O)c1cn2c(C)c(C)nc2c2c1CC[C@H](c1ccccc1)O2 |  | 38 |  | 
5.2 | 2.65 | 0.7 |  | 25.1 | Cc1nc2c3c(c(C(=O)O)cn2c1C)CCC(c1ccccc1)O3 (racemic) |  | 15 |  | 
5.3 |  |  |  | 0.398 | Cc1nc2c3c(c(C(=O)N(C)C)cn2c1C)CC[C@H](c1ccccc1F)O3 |  | 42 |  | 
< 4 |  |  |  |  | CC(=O)c1c(C)nc2c3c(c(C(=O)N(C)C)cn12)CC[C@H](c1ccccc1)O3 | inactive | 31 |  | 
